Measurements: ChEMBL document CHEMBL4020833, “A Systematic Exploration of Macrocyclization in Apelin-13: Impact on Binding, Signaling, Stability, and Cardiovascular Effects” (J Med Chem, 2018)
Activity calls are given as the source filed them. The rule behind the calls is not given here. Starred links: 1 amine or outer side, 2 acyl side, 3 side chain; linkers in the order of their positions; H or OH if unused. Positions of bridges follow the written chain, without caps; N, C: chain ends. Non-standard residues stand in square brackets, D forms with d. Residues, ends and D or L forms follow the SMILES beside them. X2 = N=C(N)NCCC[C@@H](C(=O)[*:2])N(CC=[*:3])[*:1]; X4 = O=C([C@H](CO)N(CC=[*:3])[*:1])[*:2]; AllylGly = C=CC[C@H](N)C(=O)O; pGlu = O=C1CC[C@@H](C(=O)O)N1; Nle = CCCC[C@H](N)C(=O)O

Tests used:
[1] = Half life in rat plasma at 1 mM by UPLC-MS analysis; assay type: ADME, cell-free
Summary of the method: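 Male rat plasma incubated with peptide at 37 °C for 2, 4, 7, 24 h (or 10, 20, 60, 120 min for short-lived peptides); quenched with acetonitrile-ethanol (1:1) plus nicotinamide internal standard, then UPLC-MS. Percent remaining fitted to exponential decay for half-life; means ± SEM of three independent experiments. 1 mM is the stock solution.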

Apelin receptor [2] = biological target: T1, Apelin receptor (Homo sapiens, UniProt P35414); assay: Activity at GFP10-tagged human APJ receptor expressed in HEK293 cells assessed as induction of RlucII-tagged beta-arrestin-2 recruitment after 30 mins by BRET assay; assay type: cell-based
T1 sequence (P35414 whole entry): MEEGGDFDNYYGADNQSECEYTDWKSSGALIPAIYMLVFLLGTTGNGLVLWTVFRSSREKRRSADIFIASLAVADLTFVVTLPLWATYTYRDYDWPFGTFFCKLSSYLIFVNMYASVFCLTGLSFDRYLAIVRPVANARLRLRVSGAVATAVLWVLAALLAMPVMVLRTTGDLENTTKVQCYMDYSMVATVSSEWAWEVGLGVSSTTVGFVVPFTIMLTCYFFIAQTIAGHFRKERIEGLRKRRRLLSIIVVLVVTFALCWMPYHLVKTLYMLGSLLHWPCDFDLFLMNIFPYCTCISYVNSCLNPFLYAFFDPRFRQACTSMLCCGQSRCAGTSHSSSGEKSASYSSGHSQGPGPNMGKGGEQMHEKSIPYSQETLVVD

Apelin receptor [3] = biological target: T1, Apelin receptor; assay: Displacement of [125I]-[Nle75, Tyr77] Pyr1-apelin-13 from YFP-tagged human APJ receptor expressed in HEK293 cell membranes after 1 hr by gamma-counting method
Apelin receptor [4] = biological target: T1, Apelin receptor; assay: Activity at human APJ receptor expressed in HEK293 cells assessed as dissociation of Galphai1 from Gbetagamma subunit after 5 mins by BRET assay; assay type: cell-based
[5] = Drug level in Sprague-Dawley rat plasma at 3 mg/kg, iv measured at 5 mins by LC-MS/MS; assay type: ADME, organism-based
Summary of the method: (§1)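 Male Sprague-Dawley rats (250-350g) under intramuscular ketamine/xylazine (87/13 mg/kg); compound in 350 µL normal saline given via jugular vein. Carotid blood drawn into EDTA tubes at 1, 5, 10, 15, 30, 60, 120 min (1, 2, 5, 10, 15 min for Pyr-apelin-13), centrifuged for plasma, acetonitrile precipitation with internal standard, LC-MS/MS (ESI+, MRM).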

Apelin receptor [6] = biological target: T1, Apelin receptor; assay: Induction of human HA-tagged APJ receptor internalization expressed in HEK293 cells after 30 mins by ELISA; assay type: cell-based
[7] = AUC in Sprague-Dawley rat at 3 mg/kg, iv measured up to 120 mins by LC-MS/MS analysis; assay type: ADME, organism-based; design: dose 3 mg/kg, time < 2 hr, route intravenous; details: in vivo; summary of the method: as §1
Rattus norvegicus [8] = assay: Hypotensive activity in Sprague-Dawley rat assessed as reduction in systemic arterial blood pressure at 19.5 or 65 nmol/kg, iv administered over 10 secs; assay type: functional
Summary of the method: (§2)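 Male Sprague-Dawley rats (250-350g) anesthetized with intramuscular ketamine/xylazine (87/13 mg/kg), kept on a thermostatic pad. Carotid catheter for arterial pressure; jugular bolus of saline vehicle, then 5 min later peptide (19.6 or 65 nmol/kg; 0.25 ml over 10 s), followed by a saline flush.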

Heart [9] = assay: Inotropic activity in Langendorff isolated-perfused Sprague-Dawley rat heart assessed as drug level causing maximum increase in left ventricular developed pressure efficacy relative to baseline control; assay type: functional
Summary of the method: (§3)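 Sprague-Dawley rat hearts isolated and perfused in Langendorff mode with increasing peptide concentrations from 0.001 to 0.3 nM. Increase in left ventricular developed pressure recorded as the inotropic read-out, expressed as % from baseline; compared with buffer by unpaired parametric t test.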

Heart [10] = assay: Inotropic activity in Langendorff isolated-perfused Sprague-Dawley rat heart assessed as increase in left ventricular developed pressure efficacy at 0.003 nM relative to baseline control; assay type: functional; summary of the method: as §3
Heart [11] = assay: Inotropic activity in Langendorff isolated-perfused Sprague-Dawley rat heart assessed as increase in left ventricular developed pressure efficacy at 0.03 nM relative to baseline control; assay type: functional; details: in the assay text read “0.003 nM” for “0.03 nM”; summary of the method: as §3
Rattus norvegicus [12] = assay: Hypotensive activity in Sprague-Dawley rat assessed as reduction in systemic arterial blood pressure at 65 nmol/kg, iv administered over 10 secs; assay type: functional, organism-based; summary of the method: as §2

SMILES | half-life at 1000 µM [1] | EC50 (Apelin receptor [2]) | Ki (Apelin receptor [3]) | EC50 (Apelin receptor [4]) | other results
CCCC[C@@H]1NC(=O)[C@@H]2CCCN2C(=O)CNC(=O)[C@@H](NC(=O)[C@H](Cc2cnc[nH]2)NC(=O)[C@H](CO)NC(=O)[C@H](CC(C)C)NC(=O)[C@H](CCCNC(=N)N)NC(=O)[C@@H]2CCCN2C(=O)[C@H](CCCNC(=N)N)NC(=O)[C@@H]2CCC(=O)N2)C/C=C\C[C@@H](C(=O)N[C@@H](Cc2ccccc2)C(=O)O)NC1=O ([pGlu]RPRLSH[AllylGly]GP[Nle][AllylGly]F-OH; staple (Z) 8-12) | 4.6 h | 825 nM | 14 nM | 30 nM | 
CCCC[C@@H]1NC(=O)[C@@H]2CCCN2C(=O)[C@@H](NC(=O)[C@H](CCCCN)NC(=O)[C@H](Cc2cnc[nH]2)NC(=O)[C@H](CO)NC(=O)[C@H](CC(C)C)NC(=O)[C@H](CCCNC(=N)N)NC(=O)[C@@H]2CCCN2C(=O)[C@H](CCCNC(=N)N)NC(=O)[C@@H]2CCC(=O)N2)C/C=C\C[C@@H](C(=O)O)NC(=O)[C@@H]2CCCN2C1=O [listing 1 of 2 here] | 8.6 h |  |  |  | concentration at 5 min [5]: 5.6 µM; EC50 (Apelin receptor [6]; hek293): 469 nM; EC50 (Apelin receptor [2]; hek293): 272 nM; AUC at 2 h [7]: 4100 ng·h/mL; Ki (Apelin receptor [3]; hek293): 1.1 nM; EC50 (Apelin receptor [4]; hek293): 19 nM
CCCC[C@@H]1NC(=O)[C@@H]2CCCN2C(=O)[C@@H](NC(=O)[C@H](CCCCN)NC(=O)[C@H](Cc2cnc[nH]2)NC(=O)[C@H](CO)NC(=O)[C@H](CC(C)C)NC(=O)[C@H](CCCNC(=N)N)NC(=O)[C@@H]2CCCN2C(=O)[C@H](CCCNC(=N)N)NC(=O)[C@@H]2CCC(=O)N2)CCN(S(=O)(=O)c2ccccc2[N+](=O)[O-])C/C=C\C[C@@H](C(=O)O)NC(=O)[C@@H]2CCCN2C1=O | 6.8 h | 57 nM | 0.15 nM | 1.3 nM | concentration at 5 min [5]: 2.5 µM; EC50 (Apelin receptor [6]): 45 nM; AUC at 2 h [7]: 2800 ng·h/mL; Activity (Rattus norvegicus [8]): <=40 mmHg; Activity (Heart [9]): 3 pM
CCCC[C@H](NC(=O)[C@@H]1C/C=C\CN(C(=O)[C@H](CC(C)C)NC(=O)[C@H](CCCNC(=N)N)NC(=O)[C@@H]2CCCN2C(=O)[C@H](CCCNC(=N)N)NC(=O)[C@@H]2CCC(=O)N2)[C@@H](CO)C(=O)N[C@@H](Cc2cnc[nH]2)C(=O)N[C@@H](CCCCN)C(=O)NCC(=O)N1)C(=O)N1CCC[C@H]1C(=O)N[C@@H](Cc1ccccc1)C(=O)O ([pGlu]RPRL[X4]HKG[AllylGly][Nle]PF-OH; staple (Z) 6-10) | > 24 h |  | 188 nM |  | 
CCCC[C@H](NC(=O)[C@@H]1CCCN1C(=O)CNC(=O)[C@@H]1C/C=C\CN(C(=O)[C@@H]2CCCN2C(=O)[C@H](CCCNC(=N)N)NC(=O)[C@@H]2CCC(=O)N2)[C@@H](CCCNC(=N)N)C(=O)N[C@@H](CC(C)C)C(=O)N[C@@H](CO)C(=O)N[C@@H](Cc2cnc[nH]2)C(=O)N1)C(=O)N1CCC[C@H]1C(=O)N[C@@H](Cc1ccccc1)C(=O)O ([pGlu]RP[X2]LSH[AllylGly]GP[Nle]PF-OH; staple (Z) 4-8) | 7.7 h | 512 nM | 9.1 nM | 19 nM | 
CCCC[C@H](NC(=O)[C@@H]1CCCN1C(=O)CNC(=O)[C@H](CCCCN)NC(=O)[C@@H]1C/C=C\C[C@H](NC(=O)[C@H](CCCNC(=N)N)NC(=O)[C@@H]2CCC(=O)N2)C(=O)N[C@@H](CCCNC(=N)N)C(=O)N[C@@H](CC(C)C)C(=O)N[C@@H](CO)C(=O)N1)C(=O)N1CCC[C@H]1C(=O)N[C@@H](Cc1ccccc1)C(=O)O | 3.9 h |  |  |  | Activity (Rattus norvegicus [8]): <=40 mmHg; Activity (Heart [9]): Active
C=CC[C@H](NC(=O)[C@@H]1CCCN1C(=O)[C@H](CCCC)NC(=O)[C@@H]1CCCN1C(=O)[C@H](CC=C)NC(=O)[C@H](CCCCN)NC(=O)[C@H](Cc1cnc[nH]1)NC(=O)[C@H](CO)NC(=O)[C@H](CC(C)C)NC(=O)[C@H](CCCNC(=N)N)NC(=O)[C@@H]1CCCN1C(=O)[C@H](CCCNC(=N)N)NC(=O)[C@@H]1CCC(=O)N1)C(=O)O ([pGlu]RPRLSHK[AllylGly]P[Nle]P[AllylGly]-OH) | 2.4 h | 145 nM | 2.1 nM | 2 nM | 
CCCC[C@H](NC(=O)[C@@H]1C/C=C\C[C@H](NC(=O)[C@H](CC(C)C)NC(=O)[C@H](CCCNC(=N)N)NC(=O)[C@@H]2CCCN2C(=O)[C@H](CCCNC(=N)N)NC(=O)[C@@H]2CCC(=O)N2)C(=O)N[C@@H](Cc2cnc[nH]2)C(=O)N[C@@H](CCCCN)C(=O)NCC(=O)N1)C(=O)N1CCC[C@H]1C(=O)N[C@@H](Cc1ccccc1)C(=O)O ([pGlu]RPRL[AllylGly]HKG[AllylGly][Nle]PF-OH; staple (Z) 6-10) | 4.1 h |  | 268 nM |  | 
CCCC[C@@H]1NC(=O)[C@@H]2CCCN2C(=O)[C@@H](NC(=O)[C@H](CCCCN)NC(=O)[C@H](Cc2cnc[nH]2)NC(=O)[C@H](CO)NC(=O)[C@H](CC(C)C)NC(=O)[C@H](CCCNC(=N)N)NC(=O)[C@@H]2CCCN2C(=O)[C@H](CCCNC(=N)N)NC(=O)[C@@H]2CCC(=O)N2)C/C=C\C[C@@H](C(=O)O)NC(=O)[C@@H]2CCCN2C1=O [listing 2 of 2 here] |  |  |  |  | Efficacy (Heart [10]): 217%; Activity (Heart [9]): 3 pM
CCCC[C@H](NC(=O)[C@@H]1CCCN1C(=O)CNC(=O)[C@H](CCCCN)NC(=O)[C@H](Cc1cnc[nH]1)NC(=O)[C@@H]1C/C=C\C[C@H](NC(=O)[C@@H]2CCC(=O)N2)C(=O)N2CCC[C@H]2C(=O)N[C@@H](CCCNC(=N)N)C(=O)N[C@@H](CC(C)C)C(=O)N1)C(=O)N1CCC[C@H]1C(=O)N[C@@H](Cc1ccccc1)C(=O)O | 0.7 h |  | 509 nM |  | 
CSCC[C@H](NC(=O)[C@@H]1CCCN1C(=O)CNC(=O)[C@H](CCCCN)NC(=O)[C@H](Cc1cnc[nH]1)NC(=O)[C@H](CO)NC(=O)[C@H](CC(C)C)NC(=O)[C@H](CCCNC(=N)N)NC(=O)[C@@H]1CCCN1C(=O)[C@H](CCCNC(=N)N)NC(=O)[C@@H]1CCC(=O)N1)C(=O)N1CCC[C@H]1C(=O)N[C@@H](Cc1ccccc1)C(=O)O |  |  |  |  | AUC at 2 h [7]: 3.33 ng·h/mL; Efficacy (Heart [11]): 81%; Activity (Heart [9]): 30 pM
CCCC[C@@H]1NC(=O)[C@@H]2CCCN2C(=O)[C@@H](NC(=O)[C@@H](CCCCN)NC(=O)[C@H](Cc2cnc[nH]2)NC(=O)[C@H](CO)NC(=O)[C@H](CC(C)C)NC(=O)[C@H](CCCNC(=N)N)NC(=O)[C@@H]2CCCN2C(=O)[C@H](CCCNC(=N)N)NC(=O)[C@@H]2CCC(=O)N2)C/C=C\C[C@@H](C(=O)O)NC(=O)[C@@H]2CCCN2C1=O |  |  |  |  | Activity (Rattus norvegicus [12]): Active
CCCC[C@H](NC(=O)[C@@H]1CCCN1C(=O)CNC(=O)[C@H](CCCCN)NC(=O)[C@H](Cc1cnc[nH]1)NC(=O)[C@H](CO)NC(=O)[C@@H]1C/C=C\C[C@H](N)C(=O)N[C@@H](CCCNC(=N)N)C(=O)N2CCC[C@H]2C(=O)N[C@@H](CCCNC(=N)N)C(=O)N1)C(=O)N1CCC[C@H]1C(=O)N[C@@H](Cc1ccccc1)C(=O)O | 0.8 h | 834 nM | 5.7 nM | 23 nM | 
CC(C)C[C@H](NC(=O)[C@H](CCCNC(=N)N)NC(=O)[C@@H]1CCCN1C(=O)[C@H](CCCNC(=N)N)NC(=O)[C@@H]1CCC(=O)N1)C(=O)N[C@@H](CO)C(=O)N[C@H]1C/C=C\C[C@@H](C(=O)N2CCC[C@H]2C(=O)N[C@@H](Cc2ccccc2)C(=O)O)NC(=O)[C@@H]2CCCN2C(=O)CNC(=O)[C@H](CCCCN)NC1=O ([pGlu]RPRLS[AllylGly]KGP[AllylGly]PF-OH; staple (Z) 7-11) | 6.6 h | 400 nM | 1.4 nM | 20 nM | 
